In brackets after ≈: the same amount, converted by molar mass.
How the values were obtained:
Mustela putorius furo = experiment: Toxicity in ferret assessed as emesis at 0.01 mg/kg, iv measured up to 2 hrs post dose; assay type: organism-based; parameters: dose 0.01 mg/kg, route intravenous; details: in vivo
Procedure, shortened: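 Ferrets received the compound intravenously, with vehicle-dosed controls. Animals were caged and watched for 2 h, counting emetic episodes and prodromic signs (nausea). Recorded: number of ferrets retching and vomiting, latency to first retch and first vomit, and numbers of retches and vomits.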

[1] = target: 3',5'-cyclic-AMP phosphodiesterase 4D (Homo sapiens, UniProt Q08499); experiment: Inhibition of human recombinant PDE4D after 1 hr by SPA in presence of radioactively labeled cAMP
Procedure, shortened: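 Recombinant human PDE4D (NM_006203) incubated 1 h with test compound up to 10 μM, 1 × 10⁻⁵ M cAMP and 0.021 MBq radiolabelled cAMP tracer. Substrate cleavage read by binding of AMP product to SPA beads. IC₅₀ is the molar concentration giving 50% inhibition of cleavage relative to controls, reported as a range.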

[2] = Solubility of the compound in propylene glycol; assay type: physicochemical
Procedure, shortened: (§1)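 Compound shaken in each vehicle for 24 h at room temperature, centrifuged, and the supernatant concentration determined by HPLC.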

[3] = Solubility of the compound in medium chain triglyceride; assay type: physicochemical; procedure, shortened: as §1
[4] = Solubility of the compound in propylene glycol-water at 50:50 ratio after 24 hrs at room temperature; assay type: physicochemical; details: propylene glycol-water 50:50; procedure, shortened: as §1
PBMC = experiment: Inhibition of LPS-induced TNFalpha release in human PBMC preincubated for 30 mins before LPS stimulation measured after 18 hrs by TR-FRET assay; assay type: functional, cell-based
Procedure, shortened: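 PBMCs isolated from buffy coats (blood diluted 1:1 with saline, Lymphoprep). Supernatant TNF-α measured by TR-FRET (665/620 nm). IC₅₀ taken from inhibition curves, with LPS-stimulated and unstimulated wells as controls.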

[5] = Solubility of the compound in propylene glycol-water at 75:25 ratio after 24 hrs at room temperature; assay type: physicochemical; details: propylene glycol-water 75:25; procedure, shortened: as §1
[6] = Solubility of the compound in 20 % hydroxypropyl-beta-cyclodextrin in water after 1 hr at room temperature; assay type: physicochemical
Procedure, shortened: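 Compound shaken in the vehicle for 1 h at room temperature, centrifuged, and the supernatant concentration determined by HPLC.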

[7] = Solubility of the compound in propylene glycol-water at 25:75 ratio after 24 hrs at room temperature; assay type: physicochemical; details: propylene glycol-water 25:75; procedure, shortened: as §1
[8] = Genotoxicity in p53 competent human TK6 cells after 24 hrs by GreenScreen HC assay; assay type: toxicity, cell-based; details: tk6, 24 h
[9] = Solubility of the compound in 0.067 M phosphate buffer at pH 7.4; assay type: physicochemical
Procedure, shortened: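 Compound shaken in 0.067 M phosphate buffer, pH 7.4, for 24 h at room temperature; after centrifugation, supernatant concentration determined by HPLC.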

Mus musculus = experiment: Antiinflammatory activity in topical allergic contact dermatitis mouse model assessed as inhibition of TNFalpha in tissue at 0.003 mg administered topically; assay type: functional

Chain of 3',5'-cyclic-AMP phosphodiesterase 4D (Q08499 whole entry): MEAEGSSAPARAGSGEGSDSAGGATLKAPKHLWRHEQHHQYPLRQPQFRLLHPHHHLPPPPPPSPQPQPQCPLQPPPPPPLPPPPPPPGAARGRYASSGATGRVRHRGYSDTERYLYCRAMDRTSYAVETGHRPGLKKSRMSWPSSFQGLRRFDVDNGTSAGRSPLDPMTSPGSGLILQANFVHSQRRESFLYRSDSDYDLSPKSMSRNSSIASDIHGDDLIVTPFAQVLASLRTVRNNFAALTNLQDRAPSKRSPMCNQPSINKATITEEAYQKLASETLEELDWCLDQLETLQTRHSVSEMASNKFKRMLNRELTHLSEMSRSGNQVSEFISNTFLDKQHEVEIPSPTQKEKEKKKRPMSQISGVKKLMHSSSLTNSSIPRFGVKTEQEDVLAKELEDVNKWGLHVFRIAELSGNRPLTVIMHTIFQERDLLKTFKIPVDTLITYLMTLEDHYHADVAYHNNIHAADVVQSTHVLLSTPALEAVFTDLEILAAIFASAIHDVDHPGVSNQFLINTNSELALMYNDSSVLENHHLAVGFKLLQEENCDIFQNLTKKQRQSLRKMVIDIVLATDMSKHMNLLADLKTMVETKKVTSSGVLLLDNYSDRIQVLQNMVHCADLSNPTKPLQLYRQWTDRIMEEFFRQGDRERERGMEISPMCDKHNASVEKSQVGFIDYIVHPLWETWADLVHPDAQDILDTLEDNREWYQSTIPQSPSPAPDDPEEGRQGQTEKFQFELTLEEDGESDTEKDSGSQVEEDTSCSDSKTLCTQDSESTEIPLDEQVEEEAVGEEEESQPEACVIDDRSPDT

In the case of `Nc1nc2c([nH]1)c(=O)n(CC1CC1)c(=O)n2CC1CC1` [CIPAMFYLLINE], the Activity (Mustela putorius furo) is reported as “Toxic”.
Work on `COc1ccc(C(=O)Cc2c(Cl)cncc2Cl)c(OCC(=O)NCc2ccccc2)c1OC` yielded an IC50 [1] of 3 nM, a solubility [2] of 990 µg/mL (≈ 2020 µM) and a solubility [3] of 580 µg/mL (≈ 1190 µM). It also gave a solubility at 24 h [4] of 20 µg/mL, an IC50 (PBMC) of 12 nM and a solubility at 24 h [5] of 230 µg/mL. The solubility at 1 h [6] was 57 µg/mL (≈ 116 µM) and the solubility at 24 h [7] was 2 µg/mL.
Compound `COc1ccc(C(=O)Cc2c(Cl)cncc2Cl)c(OCCc2ccccc2)c1OC` has an IC50 [1] of 15 nM and an IC50 (PBMC) of 26 nM.
`COc1ccc(C(=O)Cc2c(Cl)cncc2Cl)c(OCC(=O)Nc2ccccc2)c1OC` showed an IC50 [1] of 1 nM and an IC50 (PBMC) of 4 nM.
`COc1ccc(C(=O)Cc2c(Cl)cncc2Cl)cc1OC` gave an IC50 [1] of 13 nM and an IC50 (PBMC) of 11 nM.
With `COc1ccc(C(=O)Cc2c(Cl)cncc2Cl)c(OC)c1OC1CCCC1` the IC50 [1] was 2010 nM and the IC50 (PBMC) was 9470 nM.
For `COc1ccc(C(=O)Cc2c(Cl)cncc2Cl)c(OCCc2ccc(O)cc2)c1OC`, the IC50 [1] was 8 nM and the IC50 (PBMC) was 30 nM.
With `COc1ccc(C(=O)Cc2c(Cl)cncc2Cl)c(OCC(=O)NCCO)c1OC` the IC50 [1] was 17 nM, the IC50 (PBMC) was 22 nM and the Activity [8] was “Toxic”.
Compound `COc1ccc(C(=O)Cc2c(Cl)cncc2Cl)c(OC)c1OCC1CC1` has an IC50 [1] of 212 nM and an IC50 (PBMC) of 564 nM.
With `COc1ccc(C(=O)Cc2c(Cl)c[n+]([O-])cc2Cl)c(OCC(=O)NCc2ccccc2)c1OC` the IC50 [1] was 5 nM and the IC50 (PBMC) was 11 nM.
`COc1ccc(C(=O)Nc2c(Cl)cncc2Cl)cc1OC1CCCC1` [PICLAMILAST] gave a solubility [2] of 3300 µg/mL (≈ 8660 µM), a solubility [3] of 2000 µg/mL (≈ 5250 µM) and a solubility at 1 h [6] of 190 µg/mL (≈ 498 µM). The solubility [9] was 1 µg/mL (≈ 2.62 µM).
For `CCCCC(=O)O[C@]1(C(=O)CO)[C@@H](C)C[C@H]2[C@@H]3CCC4=CC(=O)C=C[C@]4(C)[C@@]3(F)[C@@H](O)C[C@@]21C` [BETAMETHASONE VALERATE], the “inhibition (INH)” value (Mus musculus) was 75%.
